BindingDB's records for doi:10.1021/np070447m (2008)

How the values were obtained:
[1] = target: Proto-oncogene tyrosine-protein kinase Src (Homo sapiens, UniProt P12931); test: Inhibition of recombinant SRC
Method in brief: (§1)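 Purified recombinant kinase, 50 µL reaction. 1 µM [γ-33P]-ATP with substrate; compound added in 10% DMSO. Tested over several concentrations; IC50 in g/mL.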

[2] = target: T1, Ephrin type-B receptor 4 (Homo sapiens, UniProt P54760); test: Inhibition of recombinant EPHB4; method in brief: as §1
T1 sequence (P54760 whole entry): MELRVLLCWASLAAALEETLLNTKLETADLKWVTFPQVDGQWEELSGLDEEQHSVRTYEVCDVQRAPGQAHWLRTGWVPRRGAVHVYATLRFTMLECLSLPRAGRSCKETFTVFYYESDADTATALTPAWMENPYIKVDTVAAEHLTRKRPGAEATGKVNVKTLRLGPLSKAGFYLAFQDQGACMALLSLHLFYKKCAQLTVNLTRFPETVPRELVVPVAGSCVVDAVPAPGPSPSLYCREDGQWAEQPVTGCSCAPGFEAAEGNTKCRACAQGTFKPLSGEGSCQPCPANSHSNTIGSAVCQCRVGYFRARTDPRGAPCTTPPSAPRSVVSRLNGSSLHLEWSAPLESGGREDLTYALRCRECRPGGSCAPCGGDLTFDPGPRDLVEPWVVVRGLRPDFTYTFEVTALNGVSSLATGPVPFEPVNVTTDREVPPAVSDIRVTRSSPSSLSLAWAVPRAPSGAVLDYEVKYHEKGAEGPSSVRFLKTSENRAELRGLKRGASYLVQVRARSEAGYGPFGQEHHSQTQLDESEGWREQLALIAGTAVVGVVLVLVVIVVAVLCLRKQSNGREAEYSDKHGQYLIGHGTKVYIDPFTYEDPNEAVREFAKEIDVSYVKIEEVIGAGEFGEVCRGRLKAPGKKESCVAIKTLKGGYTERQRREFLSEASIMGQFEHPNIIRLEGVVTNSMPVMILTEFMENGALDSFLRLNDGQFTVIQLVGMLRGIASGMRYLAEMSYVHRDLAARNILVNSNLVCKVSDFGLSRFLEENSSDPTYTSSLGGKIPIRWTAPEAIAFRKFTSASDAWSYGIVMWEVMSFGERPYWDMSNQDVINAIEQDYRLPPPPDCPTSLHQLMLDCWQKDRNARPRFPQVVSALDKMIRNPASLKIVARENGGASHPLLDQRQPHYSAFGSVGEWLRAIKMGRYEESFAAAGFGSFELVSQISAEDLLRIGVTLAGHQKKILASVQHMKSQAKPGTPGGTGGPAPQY

[3] = target: T2, Serine/threonine-protein kinase PLK4 (Homo sapiens, UniProt O00444); test: Inhibition of recombinant SAK
T2 sequence (O00444 whole entry): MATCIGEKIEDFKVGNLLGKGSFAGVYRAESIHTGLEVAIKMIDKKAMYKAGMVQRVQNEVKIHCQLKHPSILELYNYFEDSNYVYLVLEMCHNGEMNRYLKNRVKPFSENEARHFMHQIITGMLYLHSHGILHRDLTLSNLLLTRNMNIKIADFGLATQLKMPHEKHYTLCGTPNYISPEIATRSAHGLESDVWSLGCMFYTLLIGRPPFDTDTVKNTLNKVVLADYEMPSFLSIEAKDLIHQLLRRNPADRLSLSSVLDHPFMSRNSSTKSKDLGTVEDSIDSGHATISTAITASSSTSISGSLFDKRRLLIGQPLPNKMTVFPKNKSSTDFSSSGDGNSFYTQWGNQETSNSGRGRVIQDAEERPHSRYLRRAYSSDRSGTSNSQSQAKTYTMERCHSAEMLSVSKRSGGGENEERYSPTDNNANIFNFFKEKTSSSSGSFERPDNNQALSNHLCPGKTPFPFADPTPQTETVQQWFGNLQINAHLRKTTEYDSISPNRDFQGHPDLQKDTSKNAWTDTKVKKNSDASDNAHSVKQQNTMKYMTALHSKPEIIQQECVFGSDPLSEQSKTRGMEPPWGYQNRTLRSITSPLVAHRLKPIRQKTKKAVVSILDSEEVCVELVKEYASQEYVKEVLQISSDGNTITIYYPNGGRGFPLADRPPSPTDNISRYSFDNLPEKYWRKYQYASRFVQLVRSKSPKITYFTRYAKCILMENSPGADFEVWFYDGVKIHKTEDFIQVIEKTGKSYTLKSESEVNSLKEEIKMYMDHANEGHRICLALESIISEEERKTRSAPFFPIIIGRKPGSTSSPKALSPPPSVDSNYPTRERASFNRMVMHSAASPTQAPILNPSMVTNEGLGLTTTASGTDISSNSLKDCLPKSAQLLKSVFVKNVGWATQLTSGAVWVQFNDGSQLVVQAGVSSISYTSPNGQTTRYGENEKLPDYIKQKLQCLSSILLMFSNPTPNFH

[4] = target: Serine/threonine-protein kinase B-raf (Homo sapiens, UniProt P15056, V600E); test: Inhibition of recombinant B-RAF-V600E mutant; method in brief: as §1
[5] = target: Angiopoietin-1 receptor (Homo sapiens, UniProt Q02763); test: Inhibition of recombinant TIE2
[6] = target: T3, NUAK family SNF1-like kinase 1 (Homo sapiens, UniProt O60285); test: Inhibition of recombinant ARK5
T3 sequence (O60285 whole entry): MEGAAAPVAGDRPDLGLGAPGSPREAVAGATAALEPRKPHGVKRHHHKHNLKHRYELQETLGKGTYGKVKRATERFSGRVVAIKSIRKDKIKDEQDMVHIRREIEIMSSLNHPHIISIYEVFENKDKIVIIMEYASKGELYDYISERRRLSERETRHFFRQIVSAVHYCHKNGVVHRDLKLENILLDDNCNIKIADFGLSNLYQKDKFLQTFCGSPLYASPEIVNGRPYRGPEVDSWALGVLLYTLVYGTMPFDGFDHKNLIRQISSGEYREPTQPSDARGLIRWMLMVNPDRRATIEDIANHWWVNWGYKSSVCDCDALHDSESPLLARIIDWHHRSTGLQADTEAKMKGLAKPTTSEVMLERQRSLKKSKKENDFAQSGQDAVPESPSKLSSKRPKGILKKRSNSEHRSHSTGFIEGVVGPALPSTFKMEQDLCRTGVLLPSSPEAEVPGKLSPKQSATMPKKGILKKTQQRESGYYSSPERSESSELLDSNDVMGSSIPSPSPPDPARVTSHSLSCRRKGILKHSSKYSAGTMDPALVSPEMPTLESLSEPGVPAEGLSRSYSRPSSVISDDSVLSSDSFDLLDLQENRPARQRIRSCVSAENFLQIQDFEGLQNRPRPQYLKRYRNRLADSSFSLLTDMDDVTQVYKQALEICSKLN

[7] = target: Mitogen-activated protein kinase kinase kinase 8 (Homo sapiens, UniProt P41279); test: Inhibition of recombinant COT
[8] = target: Focal adhesion kinase 1 (Homo sapiens, UniProt Q05397); test: Inhibition of recombinant FAK
[9] = target: Aurora kinase B (Homo sapiens, UniProt Q96GD4); test: Inhibition of recombinant Aurora B; method in brief: as §1
Chain of Aurora kinase B (Q96GD4 whole entry): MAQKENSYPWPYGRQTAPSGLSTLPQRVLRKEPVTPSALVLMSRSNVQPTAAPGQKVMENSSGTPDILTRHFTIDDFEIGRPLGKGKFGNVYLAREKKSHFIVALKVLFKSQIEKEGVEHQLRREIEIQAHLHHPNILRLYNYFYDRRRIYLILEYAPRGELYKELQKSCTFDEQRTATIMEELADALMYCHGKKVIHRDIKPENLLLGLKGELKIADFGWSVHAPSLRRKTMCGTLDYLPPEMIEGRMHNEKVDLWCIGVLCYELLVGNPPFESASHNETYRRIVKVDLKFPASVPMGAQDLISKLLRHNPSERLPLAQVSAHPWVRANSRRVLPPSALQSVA

Chain of Serine/threonine-protein kinase B-raf (P15056 2-766 V600E limits assumed): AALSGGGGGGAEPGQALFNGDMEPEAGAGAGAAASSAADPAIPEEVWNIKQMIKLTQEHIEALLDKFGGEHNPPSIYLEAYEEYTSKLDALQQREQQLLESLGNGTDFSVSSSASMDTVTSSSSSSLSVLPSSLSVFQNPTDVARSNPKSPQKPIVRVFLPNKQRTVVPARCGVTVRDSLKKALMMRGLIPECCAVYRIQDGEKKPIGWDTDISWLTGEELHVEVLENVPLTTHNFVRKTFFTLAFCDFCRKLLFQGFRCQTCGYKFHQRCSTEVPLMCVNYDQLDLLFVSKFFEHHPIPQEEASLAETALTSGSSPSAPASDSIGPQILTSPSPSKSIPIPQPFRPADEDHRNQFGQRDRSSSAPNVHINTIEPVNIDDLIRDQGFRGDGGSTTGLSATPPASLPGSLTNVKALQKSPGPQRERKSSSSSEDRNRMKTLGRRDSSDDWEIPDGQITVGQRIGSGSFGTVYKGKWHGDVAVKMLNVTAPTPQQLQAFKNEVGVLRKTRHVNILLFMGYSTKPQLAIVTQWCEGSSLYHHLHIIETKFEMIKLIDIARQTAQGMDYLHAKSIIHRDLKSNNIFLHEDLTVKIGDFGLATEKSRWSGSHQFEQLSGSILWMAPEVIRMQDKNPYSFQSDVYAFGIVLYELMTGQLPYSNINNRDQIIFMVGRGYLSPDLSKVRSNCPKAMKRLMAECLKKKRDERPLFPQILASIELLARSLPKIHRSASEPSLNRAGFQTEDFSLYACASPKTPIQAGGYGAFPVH
Chain of Focal adhesion kinase 1 (Q05397 whole entry): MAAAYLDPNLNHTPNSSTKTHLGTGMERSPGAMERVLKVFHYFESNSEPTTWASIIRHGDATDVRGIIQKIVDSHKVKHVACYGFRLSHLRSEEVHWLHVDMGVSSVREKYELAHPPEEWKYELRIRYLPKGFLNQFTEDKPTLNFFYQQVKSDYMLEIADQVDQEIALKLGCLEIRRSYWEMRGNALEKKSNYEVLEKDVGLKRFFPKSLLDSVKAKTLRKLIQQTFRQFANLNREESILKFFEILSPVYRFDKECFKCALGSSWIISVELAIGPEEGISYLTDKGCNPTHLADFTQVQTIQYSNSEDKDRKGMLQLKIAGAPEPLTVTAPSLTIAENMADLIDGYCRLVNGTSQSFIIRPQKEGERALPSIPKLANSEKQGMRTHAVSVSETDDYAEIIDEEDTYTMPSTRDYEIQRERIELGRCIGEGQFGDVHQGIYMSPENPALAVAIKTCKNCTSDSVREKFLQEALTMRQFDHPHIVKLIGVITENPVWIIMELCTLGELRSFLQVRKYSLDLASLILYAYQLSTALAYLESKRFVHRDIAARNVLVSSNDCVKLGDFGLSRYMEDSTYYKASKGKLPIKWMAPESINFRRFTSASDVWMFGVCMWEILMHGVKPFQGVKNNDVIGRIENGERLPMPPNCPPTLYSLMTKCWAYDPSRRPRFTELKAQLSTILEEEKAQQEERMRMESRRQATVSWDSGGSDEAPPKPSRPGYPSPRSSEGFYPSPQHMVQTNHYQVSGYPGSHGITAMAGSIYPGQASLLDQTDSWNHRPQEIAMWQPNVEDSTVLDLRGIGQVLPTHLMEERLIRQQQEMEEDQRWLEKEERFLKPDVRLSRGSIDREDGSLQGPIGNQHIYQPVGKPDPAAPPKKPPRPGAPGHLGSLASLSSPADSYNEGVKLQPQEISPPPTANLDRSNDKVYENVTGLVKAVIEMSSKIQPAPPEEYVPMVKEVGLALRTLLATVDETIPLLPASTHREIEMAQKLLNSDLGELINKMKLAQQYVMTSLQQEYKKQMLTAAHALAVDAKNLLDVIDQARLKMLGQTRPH
Chain of Mitogen-activated protein kinase kinase kinase 8 (P41279 whole entry): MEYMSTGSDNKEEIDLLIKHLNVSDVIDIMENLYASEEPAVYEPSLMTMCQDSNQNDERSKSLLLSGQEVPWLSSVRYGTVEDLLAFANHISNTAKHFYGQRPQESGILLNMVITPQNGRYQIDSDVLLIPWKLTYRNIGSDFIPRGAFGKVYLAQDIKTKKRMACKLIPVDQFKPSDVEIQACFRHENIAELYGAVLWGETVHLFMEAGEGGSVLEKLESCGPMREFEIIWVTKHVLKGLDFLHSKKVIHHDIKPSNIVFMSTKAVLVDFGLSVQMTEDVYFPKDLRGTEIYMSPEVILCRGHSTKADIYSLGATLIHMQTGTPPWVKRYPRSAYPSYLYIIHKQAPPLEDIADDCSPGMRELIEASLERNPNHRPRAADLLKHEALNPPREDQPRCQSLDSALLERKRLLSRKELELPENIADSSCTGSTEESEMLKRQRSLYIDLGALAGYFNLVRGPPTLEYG
Chain of Angiopoietin-1 receptor (Q02763 whole entry): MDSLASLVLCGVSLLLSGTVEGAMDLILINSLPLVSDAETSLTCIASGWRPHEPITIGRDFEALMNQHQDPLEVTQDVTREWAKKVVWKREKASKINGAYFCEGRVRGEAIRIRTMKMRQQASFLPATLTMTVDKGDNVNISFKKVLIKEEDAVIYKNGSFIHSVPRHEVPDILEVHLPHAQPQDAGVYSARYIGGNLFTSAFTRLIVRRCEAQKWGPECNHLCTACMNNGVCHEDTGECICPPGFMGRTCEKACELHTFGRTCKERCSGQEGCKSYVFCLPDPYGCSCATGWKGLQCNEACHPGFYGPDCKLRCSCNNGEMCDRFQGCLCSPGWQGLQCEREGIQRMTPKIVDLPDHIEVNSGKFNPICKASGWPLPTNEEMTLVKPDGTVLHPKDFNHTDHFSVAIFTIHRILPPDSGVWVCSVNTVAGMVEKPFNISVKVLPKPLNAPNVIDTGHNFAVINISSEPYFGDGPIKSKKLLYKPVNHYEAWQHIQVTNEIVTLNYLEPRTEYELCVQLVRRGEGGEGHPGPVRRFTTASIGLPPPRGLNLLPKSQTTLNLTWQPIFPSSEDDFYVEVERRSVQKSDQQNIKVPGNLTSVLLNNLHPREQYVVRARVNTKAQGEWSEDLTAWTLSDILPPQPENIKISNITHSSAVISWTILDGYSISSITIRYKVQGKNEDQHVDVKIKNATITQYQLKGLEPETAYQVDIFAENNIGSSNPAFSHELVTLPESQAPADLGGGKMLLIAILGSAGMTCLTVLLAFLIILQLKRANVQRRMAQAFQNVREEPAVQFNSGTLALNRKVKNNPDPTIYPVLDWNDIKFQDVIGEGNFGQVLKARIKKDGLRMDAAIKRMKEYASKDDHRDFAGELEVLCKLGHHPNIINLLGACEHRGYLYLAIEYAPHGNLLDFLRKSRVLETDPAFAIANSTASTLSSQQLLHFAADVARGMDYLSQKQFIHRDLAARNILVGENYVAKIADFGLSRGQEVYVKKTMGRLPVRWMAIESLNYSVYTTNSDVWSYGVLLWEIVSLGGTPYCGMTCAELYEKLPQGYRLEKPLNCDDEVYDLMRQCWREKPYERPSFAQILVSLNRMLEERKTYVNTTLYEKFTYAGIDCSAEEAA
Chain of Proto-oncogene tyrosine-protein kinase Src (P12931 2-536 limits assumed): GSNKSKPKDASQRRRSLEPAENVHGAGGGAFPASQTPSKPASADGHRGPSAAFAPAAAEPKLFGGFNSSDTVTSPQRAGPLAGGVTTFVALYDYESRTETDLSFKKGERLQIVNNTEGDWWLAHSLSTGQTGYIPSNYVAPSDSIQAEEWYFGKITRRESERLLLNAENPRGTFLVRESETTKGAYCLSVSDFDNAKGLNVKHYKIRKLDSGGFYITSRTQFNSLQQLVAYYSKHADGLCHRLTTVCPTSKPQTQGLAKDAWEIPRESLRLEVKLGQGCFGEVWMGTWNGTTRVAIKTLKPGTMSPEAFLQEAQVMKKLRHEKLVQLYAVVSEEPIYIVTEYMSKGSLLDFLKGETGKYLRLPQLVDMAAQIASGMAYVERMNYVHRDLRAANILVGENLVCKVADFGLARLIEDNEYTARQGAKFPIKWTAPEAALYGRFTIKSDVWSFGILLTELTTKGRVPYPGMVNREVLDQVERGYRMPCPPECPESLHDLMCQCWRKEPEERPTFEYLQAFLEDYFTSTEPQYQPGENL

For `COc1cc(O)c2c(c1)-c1cc(O)c(O)cc1COC2=O` [Alterlactone], which IC50 [1] is on record?
Its IC50 is > 34.6 µM.

And the IC50 [2]?
Its IC50 is > 34.6 µM.

And the IC50 [3]?
The IC50 was > 34.6 µM.

And the IC50 [4]?
The IC50 was > 34.6 µM.

And the IC50 [5]?
Its IC50 is > 34.6 µM.

And the IC50 [6]?
The IC50 was > 34.6 µM.

And the IC50 [7]?
Its IC50 is > 34.6 µM.

And the IC50 [8]?
The IC50 was > 34.6 µM.

And the IC50 [9]?
Its IC50 is > 34.6 µM.

How did the IC50 [1] turn out when `COc1cc(O)c2c(c1)C1(OC2=O)C(=O)C(=O)CC1C` (stereo not drawn) [TALAROFLAVONE] was run?
Its IC50 is > 36.2 µM.

What about the IC50 [2] of the same compound?
Its IC50 is > 36.2 µM.

And the IC50 [3]?
The IC50 was > 36.2 µM.

And the IC50 [4]?
Its IC50 is > 36.2 µM.

And the IC50 [5]?
Its IC50 is > 36.2 µM.

What about the IC50 [6] of the same compound?
Its IC50 is > 36.2 µM.

What about the IC50 [7] of the same compound?
Its IC50 is > 36.2 µM.

And the IC50 [8]?
The IC50 was > 36.2 µM.

And the IC50 [9]?
Its IC50 is > 36.2 µM.
